Assays:
[1] = biological target: Cellular retinoic acid-binding protein 1 (Mus musculus, UniProt P62965); assay: Binding affinity for mouse Cytoplasmic retinoic acid binding protein type 1
How it was run: (§1)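 Equilibrium fluorometric titration at 25 °C of recombinant E. coli-expressed apo-proteins (mCRABP-I, mCRABP-II, or hRXRα DEF ligand-binding domain). Ligands came from ethanol stocks, with concentrations set by UV/vis in hexane. Tryptophan fluorescence quenching was read and corrected for inner filter effects. A survey was run at 10^-6 M protein to check stoichiometry.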

[2] = biological target: T1, Cellular retinoic acid-binding protein 2 (Mus musculus, UniProt P22935); assay: Binding affinity for mouse Cytoplasmic retinoic acid binding protein type 2; how it was run: as §1
T1 sequence (P22935 whole entry): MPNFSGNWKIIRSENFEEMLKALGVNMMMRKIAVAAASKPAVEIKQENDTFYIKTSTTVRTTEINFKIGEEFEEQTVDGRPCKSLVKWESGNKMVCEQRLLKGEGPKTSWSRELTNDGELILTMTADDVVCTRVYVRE

[3] = biological target: T2, Retinoic acid receptor beta (Mus musculus, UniProt P22605); assay: Inhibition of murine Retinoic acid receptor RAR beta
T2 sequence (P22605 whole entry): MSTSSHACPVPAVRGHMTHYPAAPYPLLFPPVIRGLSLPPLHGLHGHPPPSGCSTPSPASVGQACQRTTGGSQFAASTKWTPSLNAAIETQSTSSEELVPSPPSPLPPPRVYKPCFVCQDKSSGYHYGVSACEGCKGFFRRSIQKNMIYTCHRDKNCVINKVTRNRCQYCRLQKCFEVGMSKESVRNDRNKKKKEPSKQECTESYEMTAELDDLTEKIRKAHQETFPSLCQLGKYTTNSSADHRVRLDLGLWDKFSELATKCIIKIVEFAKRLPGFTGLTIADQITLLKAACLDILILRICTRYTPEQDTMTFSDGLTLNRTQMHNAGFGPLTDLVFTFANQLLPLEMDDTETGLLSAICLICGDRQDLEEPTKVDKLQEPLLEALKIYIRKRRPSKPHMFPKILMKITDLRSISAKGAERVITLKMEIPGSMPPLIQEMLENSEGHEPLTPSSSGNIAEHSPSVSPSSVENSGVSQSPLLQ
How it was run: (§2)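 Nucleosol fractions from COS-1 cells transfected with mouse RARα, β or γ cDNA in pSG5 were incubated with 5 nM [3H]-(all-E)-RA at 4 °C for 4 h. Competitor in ethanol was added at nine concentrations (0–10 μM) in duplicate. Bound label was separated on PD-10 desalting columns and counted by scintillation. IC50 came from a fit of percent specific binding.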

[4] = biological target: T3, Retinoic acid receptor RXR-alpha (Homo sapiens, UniProt P19793); assay: Binding affinity for human Retinoid X receptor RXR alpha; how it was run: as §1
T3 sequence (P19793 whole entry): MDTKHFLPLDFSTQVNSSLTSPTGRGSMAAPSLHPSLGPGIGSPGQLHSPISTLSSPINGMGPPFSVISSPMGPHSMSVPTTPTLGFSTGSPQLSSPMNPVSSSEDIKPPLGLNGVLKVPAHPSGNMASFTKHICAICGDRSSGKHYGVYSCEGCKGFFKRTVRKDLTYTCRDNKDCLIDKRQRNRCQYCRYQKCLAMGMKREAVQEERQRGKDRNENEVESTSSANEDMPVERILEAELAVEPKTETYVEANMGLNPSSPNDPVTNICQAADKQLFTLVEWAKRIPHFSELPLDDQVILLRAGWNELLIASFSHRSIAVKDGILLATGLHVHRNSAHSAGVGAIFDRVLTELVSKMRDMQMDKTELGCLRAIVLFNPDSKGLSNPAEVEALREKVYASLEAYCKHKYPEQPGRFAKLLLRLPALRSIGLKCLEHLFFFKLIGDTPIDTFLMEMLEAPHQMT

[5] = biological target: T4, Retinoic acid receptor RXR-alpha (Mus musculus, UniProt P28700); assay: Inhibition of binding to murine Retinoid X receptor RXR alpha
T4 sequence (P28700 whole entry): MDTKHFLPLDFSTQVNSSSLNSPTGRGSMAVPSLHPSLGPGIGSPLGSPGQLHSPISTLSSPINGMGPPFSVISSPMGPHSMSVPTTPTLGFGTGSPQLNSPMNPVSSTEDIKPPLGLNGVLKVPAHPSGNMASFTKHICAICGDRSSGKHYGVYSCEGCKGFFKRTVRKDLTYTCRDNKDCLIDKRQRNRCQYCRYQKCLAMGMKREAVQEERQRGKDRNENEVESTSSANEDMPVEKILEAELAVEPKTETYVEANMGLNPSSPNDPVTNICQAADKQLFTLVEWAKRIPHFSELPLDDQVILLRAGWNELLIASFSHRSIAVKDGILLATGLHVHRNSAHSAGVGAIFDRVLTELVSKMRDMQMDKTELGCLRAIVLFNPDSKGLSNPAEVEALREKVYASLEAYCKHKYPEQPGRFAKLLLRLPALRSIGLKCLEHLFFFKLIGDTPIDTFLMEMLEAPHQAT

[6] = biological target: T5, Retinoic acid receptor gamma (Mus musculus, UniProt P18911); assay: Inhibition of binding to murine Retinoic acid receptor RAR gamma; how it was run: as §2
T5 sequence (P18911 whole entry): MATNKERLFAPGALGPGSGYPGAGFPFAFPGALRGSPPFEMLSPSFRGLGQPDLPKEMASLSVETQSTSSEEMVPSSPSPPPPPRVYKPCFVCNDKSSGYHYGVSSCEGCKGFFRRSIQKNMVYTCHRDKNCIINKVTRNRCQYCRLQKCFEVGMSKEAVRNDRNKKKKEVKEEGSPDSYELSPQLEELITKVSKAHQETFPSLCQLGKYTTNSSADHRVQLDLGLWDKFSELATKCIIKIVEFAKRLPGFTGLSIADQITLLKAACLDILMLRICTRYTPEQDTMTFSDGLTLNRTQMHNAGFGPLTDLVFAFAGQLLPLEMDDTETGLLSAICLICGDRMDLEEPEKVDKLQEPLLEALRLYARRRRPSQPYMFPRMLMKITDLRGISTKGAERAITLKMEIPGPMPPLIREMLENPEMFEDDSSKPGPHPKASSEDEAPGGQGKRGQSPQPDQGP

Chain of Cellular retinoic acid-binding protein 1 (P62965 whole entry, the tested form may be a part): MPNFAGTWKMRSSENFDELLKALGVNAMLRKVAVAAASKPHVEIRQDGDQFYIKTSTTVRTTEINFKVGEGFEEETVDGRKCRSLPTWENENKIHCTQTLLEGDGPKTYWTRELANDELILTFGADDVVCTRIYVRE

## CCC1=C(C(C)C)/C(=C/C(C)=C/C=C/C(C)=C/C(=O)O)CCC1
[1]
  Kd: 0.3 nM
[2]
  Kd: 1.4 nM
[3]
  IC50: 6 nM
[4]
  Kd: > 200 nM
[5]
  IC50: > 1000 nM
[6]
  IC50: 10 nM

— ChEMBL document CHEMBL1128411, “Conformationally defined 6-s-trans-retinoic acid analogs. 2. Selective agonists for nuclear receptor binding and transcriptional activity” (J Med Chem, 1995)
